In ChEMBL document CHEMBL3611968, “Reengineered tricyclic anti-cancer agents” (Bioorg Med Chem, 2015):
Activity calls are given as the source filed them. No cut-off for these calls is given here.

System: NCI-H1650
Test: Cytotoxicity against human NCI-H1650 cells assessed as growth inhibition after 48 hrs by MTT assay
Type: functional
Procedure, shortened: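 H1650 cells were exposed to drug for 48 h at five concentrations bracketing 1–40 μM in 10 μM steps, with MTT read-out. GI50 is given only where the data form a sigmoidal dose response.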

Structure (SMILES)	GI50 (NCI-H1650, 48 h) [µM]	GI50
O=S(=O)(NCCCN1c2ccccc2Sc2ccc(Cl)cc21)c1cc(F)cc(F)c1	18	–
O=S(=O)(NCCCN1c2ccccc2CCc2ccc(Cl)cc21)c1cccc(OC(F)(F)F)c1	20	–
O=S(=O)(NCCCN1CCCCc2ccccc21)c1ccc(OC(F)(F)F)cc1	–	inactive
O=S(=O)(NC1CCOC2(C1)c1ccccc1CCc1ccccc12)c1ccc(Cl)cc1 (stereo not drawn)	> 40	–
O=S(=O)(NCCCN1c2ccccc2CCc2ccc(Cl)cc21)c1cc(Cl)c(Cl)s1	18	–
O=S(=O)(NCCC=C1c2ccccc2CCc2ccccc21)c1ccc(OC(F)(F)F)cc1	20	–
O=S(=O)(NCCCN1c2ccccc2CCc2ccc(Cl)cc21)c1cccc2ccccc12	> 40	–
O=S(=O)(NC1CCC2(OC1)c1ccccc1CCc1ccccc12)c1ccc(C(F)(F)F)cc1 (stereo not drawn)	15	–
